Source: ChEMBL document CHEMBL5724801, “EUbOPEN Chemogenomics Library - Multiplex” (2024)
Values joined by “and” are separate entries in the source; they are usually repeats but may differ in a detail not shown here. Equal values may be shown once.

System: HEK-293T
Assay: Multiplex assay against HEK293T
Type: toxicity, cell-based
Conditions: human
Procedure, shortened: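 Tubulin, mitochondrial-mass and membrane-permeability phenotypes are per cents of healthy-nucleus cells. Cells were gated by CellPathfinder machine learning into Hoechst high-intensity objects or normal cells, normal cells into healthy, pyknosed or fragmented nuclei, and pyknosed cells into mitotic or apoptotic. Before that, live cells stained at seeding with Hoechst33342, BioTracker Green Microtubule Cytoskeleton Dye, MitoTracker Red and Annexin V Alexa Fluor 680 were imaged on a CQ1 microscope at 37°C and 5% CO2 after compound addition.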

[1] = 12 h, 1 µM, compound concentration 1 uM
[2] = 12 h, 10 µM, compound concentration 10 uM
[3] = 24 h, 1 µM, compound concentration 1 uM
[4] = 24 h, 10 µM, compound concentration 10 uM
[5] = 48 h, 1 µM, compound concentration 1 uM
[6] = 48 h, 10 µM, compound concentration 10 uM

Question: How did the “Population Apoptotic (%)” value [1] turn out when `COc1ccc2c(c1OCc1ccccc1)C[C@@H](C(=O)O)N(C(=O)C(c1ccccc1)c1ccccc1)C2` [OLODANRIGAN] was run?
Answer: 39% and 43%

Question: And the “Population Fragmented Nuclei (%)” value [1]?
Answer: 6% and 7%

Question: And the “Population Healthy Nuclei (%)” value [1]?
Answer: 82% and 81%

Question: What about the “Population Hoechst High Intensity Objects (%)” value [1] of the same compound?
Answer: 7%

Question: What about the “Population Membrane Permeable-Phenotype (%)” value [1] of the same compound?
Answer: 0%

Question: And the “Population Mitochondria Different-Phenotype (%)” value [1]?
Answer: 44% and 48%

Question: What about the “Population Mitotic Cells (%)” value [1] of the same compound?
Answer: 60% and 56%

Question: And the “Population Normal (%)” value [1]?
Answer: 92%

Question: And the “Population Pyknosed Nuclei (%)” value [1]?
Answer: 11% and 10%

Question: What about the “Population Tubulin-Different-Phenotype (%)” value [1] of the same compound?
Answer: 21% and 17%

Question: And the “Total Cell Count” value [1]?
Answer: 419 and 409

Question: And the “Population Apoptotic (%)” value [2]?
Answer: 45% and 44%

Question: What about the “Population Fragmented Nuclei (%)” value [2] of the same compound?
Answer: 6% and 4%

Question: What about the “Population Healthy Nuclei (%)” value [2] of the same compound?
Answer: 81% and 83%

Question: What about the “Population Hoechst High Intensity Objects (%)” value [2] of the same compound?
Answer: 6% and 3%

Question: And the “Population Membrane Permeable-Phenotype (%)” value [2]?
Answer: 0%

Question: What about the “Population Mitochondria Different-Phenotype (%)” value [2] of the same compound?
Answer: 42% and 58%

Question: And the “Population Mitotic Cells (%)” value [2]?
Answer: 54% and 55%

Question: What about the “Population Normal (%)” value [2] of the same compound?
Answer: 93% and 96%

Question: And the “Population Pyknosed Nuclei (%)” value [2]?
Answer: 12%

Question: And the “Population Tubulin-Different-Phenotype (%)” value [2]?
Answer: 35% and 27%

Question: And the “Total Cell Count” value [2]?
Answer: 389 and 368

Question: What about the “Population Apoptotic (%)” value [3] of the same compound?
Answer: 46% and 19%

Question: What about the “Population Fragmented Nuclei (%)” value [3] of the same compound?
Answer: 11% and 10%

Question: And the “Population Healthy Nuclei (%)” value [3]?
Answer: 78% and 81%

Question: What about the “Population Hoechst High Intensity Objects (%)” value [3] of the same compound?
Answer: 3% and 6%

Question: And the “Population Membrane Permeable-Phenotype (%)” value [3]?
Answer: 0% and 1%

Question: And the “Population Mitochondria Different-Phenotype (%)” value [3]?
Answer: 24% and 30%

Question: What about the “Population Mitotic Cells (%)” value [3] of the same compound?
Answer: 53% and 80%

Question: And the “Population Normal (%)” value [3]?
Answer: 96% and 93%

Question: And the “Population Pyknosed Nuclei (%)” value [3]?
Answer: 10% and 8%

Question: What about the “Population Tubulin-Different-Phenotype (%)” value [3] of the same compound?
Answer: 15% and 14%

Question: What about the “Total Cell Count” value [3] of the same compound?
Answer: 614 and 521

Question: And the “Population Apoptotic (%)” value [4]?
Answer: 40% and 43%

Question: What about the “Population Fragmented Nuclei (%)” value [4] of the same compound?
Answer: 7% and 10%

Question: What about the “Population Healthy Nuclei (%)” value [4] of the same compound?
Answer: 78% and 79%

Question: And the “Population Hoechst High Intensity Objects (%)” value [4]?
Answer: 6%

Question: And the “Population Membrane Permeable-Phenotype (%)” value [4]?
Answer: 0%

Question: What about the “Population Mitochondria Different-Phenotype (%)” value [4] of the same compound?
Answer: 34% and 57%

Question: And the “Population Mitotic Cells (%)” value [4]?
Answer: 59% and 56%

Question: And the “Population Normal (%)” value [4]?
Answer: 93%

Question: What about the “Population Pyknosed Nuclei (%)” value [4] of the same compound?
Answer: 13% and 9%

Question: And the “Population Tubulin-Different-Phenotype (%)” value [4]?
Answer: 32% and 28%

Question: And the “Total Cell Count” value [4]?
Answer: 456 and 414

Question: And the “Population Apoptotic (%)” value [5]?
Answer: 26% and 22%

Question: What about the “Population Fragmented Nuclei (%)” value [5] of the same compound?
Answer: 13% and 15%

Question: What about the “Population Healthy Nuclei (%)” value [5] of the same compound?
Answer: 80% and 79%

Question: What about the “Population Hoechst High Intensity Objects (%)” value [5] of the same compound?
Answer: 2%

Question: And the “Population Membrane Permeable-Phenotype (%)” value [5]?
Answer: 0%

Question: And the “Population Mitochondria Different-Phenotype (%)” value [5]?
Answer: 15% and 18%

Question: And the “Population Mitotic Cells (%)” value [5]?
Answer: 73% and 77%

Question: What about the “Population Normal (%)” value [5] of the same compound?
Answer: 97%

Question: And the “Population Pyknosed Nuclei (%)” value [5]?
Answer: 5%

Question: What about the “Population Tubulin-Different-Phenotype (%)” value [5] of the same compound?
Answer: 11% and 10%

Question: And the “Total Cell Count” value [5]?
Answer: 1083 and 818

Question: And the “Population Apoptotic (%)” value [6]?
Answer: 32% and 39%

Question: What about the “Population Fragmented Nuclei (%)” value [6] of the same compound?
Answer: 12%

Question: And the “Population Healthy Nuclei (%)” value [6]?
Answer: 78% and 80%

Question: What about the “Population Hoechst High Intensity Objects (%)” value [6] of the same compound?
Answer: 5% and 6%

Question: What about the “Population Membrane Permeable-Phenotype (%)” value [6] of the same compound?
Answer: 0%

Question: And the “Population Mitochondria Different-Phenotype (%)” value [6]?
Answer: 22% and 32%

Question: What about the “Population Mitotic Cells (%)” value [6] of the same compound?
Answer: 67% and 60%

Question: What about the “Population Normal (%)” value [6] of the same compound?
Answer: 94% and 93%

Question: And the “Population Pyknosed Nuclei (%)” value [6]?
Answer: 8% and 7%

Question: And the “Population Tubulin-Different-Phenotype (%)” value [6]?
Answer: 15% and 18%

Question: What about the “Total Cell Count” value [6] of the same compound?
Answer: 659 and 534

Question: How did the “Population Apoptotic (%)” value [1] turn out when `CC[C@@H](C)Nc1nc(C)nc2c(-c3ccc(OC)nc3C)c(C)nn12` [PEXACERFONT] was run?
Answer: 33% and 47%

Question: And the “Population Fragmented Nuclei (%)” value [1]?
Answer: 7% and 5%

Question: And the “Population Healthy Nuclei (%)” value [1]?
Answer: 79% and 82%

Question: And the “Population Hoechst High Intensity Objects (%)” value [1]?
Answer: 6% and 8%

Question: And the “Population Membrane Permeable-Phenotype (%)” value [1]?
Answer: 0%

Question: What about the “Population Mitochondria Different-Phenotype (%)” value [1] of the same compound?
Answer: 45% and 61%

Question: What about the “Population Mitotic Cells (%)” value [1] of the same compound?
Answer: 66% and 52%

Question: And the “Population Normal (%)” value [1]?
Answer: 93% and 91%

Question: And the “Population Pyknosed Nuclei (%)” value [1]?
Answer: 13% and 11%

Question: And the “Population Tubulin-Different-Phenotype (%)” value [1]?
Answer: 34% and 31%

Question: What about the “Total Cell Count” value [1] of the same compound?
Answer: 399 and 314

Question: What about the “Population Apoptotic (%)” value [2] of the same compound?
Answer: 38% and 41%

Question: And the “Population Fragmented Nuclei (%)” value [2]?
Answer: 6% and 9%

Question: And the “Population Healthy Nuclei (%)” value [2]?
Answer: 75% and 74%

Question: What about the “Population Hoechst High Intensity Objects (%)” value [2] of the same compound?
Answer: 8% and 11%

Question: What about the “Population Membrane Permeable-Phenotype (%)” value [2] of the same compound?
Answer: 0% and 1%

Question: What about the “Population Mitochondria Different-Phenotype (%)” value [2] of the same compound?
Answer: 59% and 75%

Question: What about the “Population Mitotic Cells (%)” value [2] of the same compound?
Answer: 61% and 58%

Question: And the “Population Normal (%)” value [2]?
Answer: 91% and 88%

Question: What about the “Population Pyknosed Nuclei (%)” value [2] of the same compound?
Answer: 17% and 16%

Question: What about the “Population Tubulin-Different-Phenotype (%)” value [2] of the same compound?
Answer: 54% and 55%

Question: And the “Total Cell Count” value [2]?
Answer: 451 and 321

Question: And the “Population Apoptotic (%)” value [3]?
Answer: 24% and 45%

Question: What about the “Population Fragmented Nuclei (%)” value [3] of the same compound?
Answer: 8% and 13%

Question: And the “Population Healthy Nuclei (%)” value [3]?
Answer: 79% and 76%

Question: And the “Population Hoechst High Intensity Objects (%)” value [3]?
Answer: 3% and 7%

Question: What about the “Population Membrane Permeable-Phenotype (%)” value [3] of the same compound?
Answer: 0%

Question: And the “Population Mitochondria Different-Phenotype (%)” value [3]?
Answer: 26% and 34%

Question: What about the “Population Mitotic Cells (%)” value [3] of the same compound?
Answer: 75% and 54%

Question: And the “Population Normal (%)” value [3]?
Answer: 96% and 92%

Question: What about the “Population Pyknosed Nuclei (%)” value [3] of the same compound?
Answer: 11% and 9%

Question: And the “Population Tubulin-Different-Phenotype (%)” value [3]?
Answer: 21% and 15%

Question: And the “Total Cell Count” value [3]?
Answer: 508 and 387

Question: And the “Population Apoptotic (%)” value [4]?
Answer: 37% and 33%

Question: And the “Population Fragmented Nuclei (%)” value [4]?
Answer: 6% and 7%

Question: And the “Population Healthy Nuclei (%)” value [4]?
Answer: 79% and 78%

Question: What about the “Population Hoechst High Intensity Objects (%)” value [4] of the same compound?
Answer: 7% and 13%

Question: What about the “Population Membrane Permeable-Phenotype (%)” value [4] of the same compound?
Answer: 1% and 0%

Question: And the “Population Mitochondria Different-Phenotype (%)” value [4]?
Answer: 46% and 70%

Question: What about the “Population Mitotic Cells (%)” value [4] of the same compound?
Answer: 62% and 66%

Question: What about the “Population Normal (%)” value [4] of the same compound?
Answer: 92% and 86%

Question: What about the “Population Pyknosed Nuclei (%)” value [4] of the same compound?
Answer: 14%

Question: What about the “Population Tubulin-Different-Phenotype (%)” value [4] of the same compound?
Answer: 52% and 48%

Question: And the “Total Cell Count” value [4]?
Answer: 612 and 371

Question: What about the “Population Apoptotic (%)” value [5] of the same compound?
Answer: 26% and 41%

Question: And the “Population Fragmented Nuclei (%)” value [5]?
Answer: 12% and 10%

Question: What about the “Population Healthy Nuclei (%)” value [5] of the same compound?
Answer: 80%

Question: What about the “Population Hoechst High Intensity Objects (%)” value [5] of the same compound?
Answer: 2%

Question: What about the “Population Membrane Permeable-Phenotype (%)” value [5] of the same compound?
Answer: 0% and 1%

Question: And the “Population Mitochondria Different-Phenotype (%)” value [5]?
Answer: 22% and 27%

Question: And the “Population Mitotic Cells (%)” value [5]?
Answer: 73% and 58%

Question: And the “Population Normal (%)” value [5]?
Answer: 97%

Question: And the “Population Pyknosed Nuclei (%)” value [5]?
Answer: 7% and 9%

Question: What about the “Population Tubulin-Different-Phenotype (%)” value [5] of the same compound?
Answer: 20% and 19%

Question: What about the “Total Cell Count” value [5] of the same compound?
Answer: 816 and 520

Question: What about the “Population Apoptotic (%)” value [6] of the same compound?
Answer: 40%

Question: And the “Population Fragmented Nuclei (%)” value [6]?
Answer: 13% and 10%

Question: And the “Population Healthy Nuclei (%)” value [6]?
Answer: 77% and 72%

Question: And the “Population Hoechst High Intensity Objects (%)” value [6]?
Answer: 7% and 18%

Question: What about the “Population Membrane Permeable-Phenotype (%)” value [6] of the same compound?
Answer: 1% and 0%

Question: What about the “Population Mitochondria Different-Phenotype (%)” value [6] of the same compound?
Answer: 45% and 53%

Question: And the “Population Mitotic Cells (%)” value [6]?
Answer: 59% and 60%

Question: And the “Population Normal (%)” value [6]?
Answer: 92% and 81%

Question: And the “Population Pyknosed Nuclei (%)” value [6]?
Answer: 9% and 17%

Question: And the “Population Tubulin-Different-Phenotype (%)” value [6]?
Answer: 38% and 36%

Question: And the “Total Cell Count” value [6]?
Answer: 692 and 390
